Shown are actives, neighbours in structure and some others; about 1.8% of the full set was active somewhere.
ZTA DNA inh – counter-screen for EBNA-1 inhibitors: inhibitors of Epstein-Barr virus ZTA; ZTA-DNA binding, fluorescence polarization; inhibition, % at 11 µM; 320,000 compounds, 0.15% hits; AID 2234; in the data active = inhibition above about 33%
Apaf-1 inh – inhibitors of human Apaf-1 apoptosome; 330,000 compounds, 0.71% hits; inhibition, % at 20 µM; reconstituted apoptosome caspase-3 activity, DEVD-Rh110 fluorescence; active = inhibition of at least 40% at 20 µM
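Material: cell-free apoptosome with Apaf-1, procaspase-3 and caspase-9; Buffer or medium: Hepes pH 7.5 with detergent and BSA; Reagent: cytochrome c trigger plus (Z-DEVD)2-Rh110 caspase-3 substrate; Times: compound with Apaf-1, dATP, procaspase-3 30 min, then 50 min reaction, room temperature; Technique: Rh110 fluorescence intensity.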
procasp3 activ – activators of human procaspase-3; P42574; recombinant procaspase-3 D3A, Ac-DEVD-pNA absorbance 405 nm; activation, % at 8.5 µM; 330,000 compounds, 0.11% hits; AID 463141;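 active = activation above the mean of all tested compounds plus 3 SD, cut at about 21% in these data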
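Assay system: Autoprocessing-dead procaspase-3 D3A mutant enzyme; also added: Ac-DEVD-pNA; doses: one concentration, 8.5 µM nominal, 0.8% DMSO; times: 1 h compound preincubation, 2 h substrate hydrolysis at 25 °C; technique: 405 nm absorbance of p-nitroaniline, reads at 0 and 120 min; measure: % activation between DMSO and enzyme-spiked controls; repeats: single replicate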
procasp7 counter – counter-screen for procaspase-3 activators: activators of human procaspase-7. P55210. recombinant procaspase-7, Ac-DEVD-pNA absorbance 405 nm; D23A/D198A/D206A triple mutant, cannot self-cleave; scale: DMSO 0, 5 µM enzyme 100. activation, % at 8.5 µM. 330,000 compounds, 0.093% hits. AID 463210;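 active = percent activation above the screen-wide mean plus 3 SD, cut at about 25% in these data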
Target sequence (P55210 whole entry D23A/D198A/D206A): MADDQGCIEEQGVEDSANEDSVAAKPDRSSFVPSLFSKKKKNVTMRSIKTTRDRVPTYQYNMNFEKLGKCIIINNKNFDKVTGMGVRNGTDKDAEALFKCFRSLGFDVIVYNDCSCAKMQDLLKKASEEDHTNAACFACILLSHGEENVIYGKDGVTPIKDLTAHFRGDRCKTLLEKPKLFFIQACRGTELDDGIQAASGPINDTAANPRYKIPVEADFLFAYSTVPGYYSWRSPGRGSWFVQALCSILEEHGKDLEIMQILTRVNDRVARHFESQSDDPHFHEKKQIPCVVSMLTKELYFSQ
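signal = Epi-absorbance of released pNA at 405 nm, two timepoints | assay system = Uncleavable procaspase-7 mutant enzyme | reagent = Ac-DEVD-pNA substrate, 400 µM as added | times = 1 h enzyme–compound preincubation and 2 h substrate reaction, both 25 °C | benchmarks = low DMSO alone, high DMSO plus 5 µM PC-7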
EBNA-1 inh – blocks EBNA-1 binding to DNA. EBNA-1 DNA binding, fluorescence polarization. inhibition, % at 14.8 µM. 300,000 compounds, 0.34% hits. AID 1950; in the data active = inhibition above about 28%
GSTO1 inh – blocks human GSTO1 in RBBP9 counter-screen. 300,000 compounds, 1.1% hits. inhibition, % at 5.96 µM. P78417. recombinant GSTO1, activity-based probe fluorescence polarization. AID 1974;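 active = inhibition above the campaign mean inhibition plus 3 SD, cut at about 35% in these data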
Target sequence (P78417 whole entry, looked up): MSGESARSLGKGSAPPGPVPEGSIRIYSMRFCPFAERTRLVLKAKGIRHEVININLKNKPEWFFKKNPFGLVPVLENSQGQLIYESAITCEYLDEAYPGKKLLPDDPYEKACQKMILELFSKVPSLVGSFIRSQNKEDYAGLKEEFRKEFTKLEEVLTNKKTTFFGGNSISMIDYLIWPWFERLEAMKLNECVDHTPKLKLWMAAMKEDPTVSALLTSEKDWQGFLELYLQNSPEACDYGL
GSTO1 inh conf – confirmation of human GSTO1 inhibitors | shares compounds with GSTO1 inh | recombinant GSTO1, probe fluorescence polarization | inhibition, % at 5.96 µM | 2,400 compounds, 54% hits | AID 2176;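 active = inhibition above the primary screen's cutoff, its mean inhibition plus 3 SD, cut at about 35% in these data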;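 also: loss of polarization as inhibitors block binding of rhodamine sulfonate ester activity probe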
Apaf-1 inh conf – Apaf-1 inhibition, single-dose confirmed. inhibition, % at 20 µM. 1,800 compounds, 25% hits. reconstituted apoptosome, caspase-3 DEVD-Rh110 fluorescence. AID 504614. shares compounds with Apaf-1 inh;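 active = mean inhibition of at least 40% at 20 µM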
Rh110 quench – Rh110 signal interference in Apaf-1 inhibitor counter-screen; AID 504615; activation (fluorescence interference), % at 20 µM; 1,800 tested, under 10 active; shares compounds with Apaf-1 inh; Rh110 fluorescence interference, quenched caspase reaction;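 active = signal rise of 40% or more at 20 µM, treated as a fluorescence artifact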
Apaf1 inh interf – counter-screen for Apaf-1 inhibitors: fluorescence interference, dose response. fluorescence interference counterscreen, Apaf-1 assay format. 460 tested, under 10 active. IC50, µM. AID 588538. shares compounds with Apaf-1 inh; call rule not given here
A number is an active result; - = inactive; . = not tested or not shown; + = active, no number.

SMILES	ZTA DNA inh	Apaf-1 inh	procasp3 activ	procasp7 counter	EBNA-1 inh	GSTO1 inh	GSTO1 inh conf	Apaf-1 inh conf	Rh110 quench	Apaf1 inh interf
CCCC[n+]1ccn(C2=C([O-])c3ccccc3C(=O)/C2=N\S(=O)(=O)c2ccc(Cl)cc2)c1	-	52	-	-	-	75	71	56	-	-
COc1ccc(/C=C(\C#N)C(=O)NCc2ccccc2)cc1	-	-	-	-	-	-	.	.	.	.
Oc1ccccc1C1Nc2cccc3cccc(c23)N1	-	-	-	-	-	-	.	.	.	.
O=C(Nc1ccccc1)NC1CCS(=O)(=O)C1 (configuration not stated)	-	-	-	-	-	-	.	.	.	.
O=C(N/N=C\c1ccc(-c2ccccc2[N+](=O)[O-])o1)C1COc2ccccc2O1 (configuration not stated)	-	79	-	-	-	66	47	-	-	.
NS(=O)(=O)c1ccc(NC2=CC(=O)C(=O)c3ccccc32)cc1	-	95	-	-	-	84	88	98	-	-
CCCCC[n+]1ccn(C2=C([O-])c3ccccc3C(=O)/C2=N\S(=O)(=O)c2ccc(Cl)cc2)c1	-	70	-	-	-	66	-	54	-	-
O=C1C(Cl)=C(NCCN2CCCCC2)C(=O)c2ccccc21	-	68	-	-	-	71	52	79	-	-
Cc1ccc(Cl)cc1NC(=O)[C@@H]1CCC(=O)N1C1OC(=O)c2ccccc21 (some centres not stated)	-	-	-	-	-	-	.	.	.	.
COc1ccc(NC(=O)COC(=O)c2ccc(OC)c(S(=O)(=O)N3CCCC3)c2)cc1OC	-	-	-	-	.	.	.	.	.	.
Cc1ccc(C(=O)N/N=C/c2ccc(-c3ccc(Br)cc3[N+](=O)[O-])o2)o1	-	42	-	-	-	66	-	-	-	.
O=[N+]([O-])c1cc(Br)c(O)c(C=Nc2ccc(N3CCOCC3)cc2)c1	127	68	-	-	57	72	-	-	-	.
COc1cc(OC)c(NC2=CC(=O)C(=O)c3ccccc32)cc1Cl	-	92	-	-	-	79	77	92	-	-
COc1ccc(NC(=O)CN(C)C(=O)c2ccccc2Sc2ncnc3sc(C)c(C)c23)cc1	-	-	-	-	-	-	.	.	.	.
O=C1C(c2ccccc2)=[N+]([O-])c2ccccc21	-	85	-	-	-	64	48	87	-	-
O=C1C(=Cc2cccs2)C(=O)c2ccccc21	-	-	-	-	-	-	.	.	.	.
Cc1ccc(S(=O)(=O)Nc2ccccc2F)cc1C(=O)N1CCN(c2ccccc2O)CC1	-	-	-	-	.	.	.	.	.	.
COC(=O)c1ccc(OC(=O)c2ccncc2)cc1O	-	-	-	-	-	-	.	.	.	.
Cc1cccc(C)c1NC(=O)CSc1nnc(-c2ccco2)c(-c2ccco2)n1	-	42	-	-	-	58	40	-	-	.
C/C(CCN1CCc2nc(-c3ccccc3)c(-c3ccccc3)cc2C1)=N\O[C@H](C)c1cn([C@H](CO)Cc2ccccc2)nn1	-	-	-	-	-	-	.	.	.	.
CCNC1=C(Cl)C(=O)c2ccccc2C1=O	-	51	-	-	-	70	-	-	-	.
CCCN(CC(=O)Nc1ccc(Cl)cc1Cl)C(=O)c1ccc(=O)[nH]c1	-	-	-	-	-	-	.	.	.	.
C=CCOc1c(Cl)cc(CNc2ccc(N(C)C)cc2)cc1OC	+	64	-	-	+	77	-	-	-	.
CC(=O)c1ccc(NC(=O)c2ccc(NC(=O)c3ccco3)cc2)cc1	-	-	-	-	-	-	.	.	.	.
Cc1[nH][nH]c(=O)c1C(c1ccc(-c2cccc(Cl)c2)o1)c1c(C)[nH][nH]c1=O	-	87	-	-	-	72	57	41	-	-
SMILES	ZTA DNA inh	Apaf-1 inh	procasp3 activ	procasp7 counter	EBNA-1 inh	GSTO1 inh	GSTO1 inh conf	Apaf-1 inh conf	Rh110 quench	Apaf1 inh interf
CCCCn1c(N)c(N(CCC(C)C)C(=O)COC(=O)/C=C/c2ccc(F)cc2)c(=O)[nH]c1=O	.	-	-	-	.	.	.	.	.	.
CC(C)C(NC(=O)CCNC(=O)c1ccc(C(C)(C)C)cc1)c1nc2ccccc2[nH]1 (configuration not stated)	-	-	-	-	.	.	.	.	.	.
C=CCn1c(NC(=O)c2ccccc2Cl)c(C#N)c2nc3ccccc3nc21	-	96	-	-	-	79	62	60	-	-
O=C(NC1(O)C(=O)c2ccccc2C1=O)c1ccccc1	-	94	-	-	-	77	82	96	-	-
COC(=O)c1ccc(-c2ccc(C(c3c(C)[nH][nH]c3=O)c3c(C)[nH][nH]c3=O)o2)cc1	-	44	-	-	-	38	-	42	-	-
Cc1ccc(Cl)cc1NC1=C/C(=N\S(=O)(=O)c2cccs2)c2ccccc2C1=O	-	95	-	-	-	74	94	97	-	-
CCOc1cc(CNc2ccc(N3CCCC3)cc2)cc(Cl)c1OC	159	55	-	-	97	70	70	51	-	-
C(=Nc1cccc2c(N=Cc3ccco3)cccc12)c1ccco1	-	92	-	-	-	40	-	-	-	.
Cc1ccc(NC2=C/C(=N\S(=O)(=O)c3cccs3)c3ccccc3C2=O)c(C)c1	-	95	-	-	-	81	89	95	-	-
CCOC(=O)c1c(C)oc2c1c(C=NCCC(=O)O)c(O)c1ccccc12	-	81	-	-	-	43	47	59	-	-
CCOC(=O)c1ccc(NC2=CC(=O)C(=O)c3ccccc32)cc1	-	72	-	-	-	77	87	88	-	-
COc1ccc(Br)c(C(=O)OCC(=O)NC2CCCCCC2)c1	-	-	-	-	.	.	.	.	.	.
CN(C)c1cccc2c1c(NC(=O)c1ccc(Cl)cc1)nn2C	-	-	-	-	-	-	.	.	.	.
Cc1cc2nc3ccc(N(C)C)cc3nc2cc1N	-	90	-	-	-	47	42	63	-	-
Cc1cc(C)c(OCC(=O)OCC(=O)NNC(=O)c2ccccc2F)c(C)c1	-	-	-	-	.	.	.	.	.	.
CCN(CC)C(=O)[C@H]1CC(CC(=O)NCc2ccco2)C(=O)N2CCc3c([nH]c4ccc(OC)cc34)[C@]12C (some centres not stated)	.	-	-	-	.	.	.	.	.	.
